Two compounds from PMC2933508 (Cancer research, 2010) can be followed below.

The structures appear in SMILES notation. Where a SMILES comes first, the peptide text is derived from it. [ ]: non-standard residue; d: D form. The star is where a group is joined. NH(Colchicin-10-yl) = COc1cc2c(c(OC)c1OC)-c1ccc(N*)c(=O)cc1[C@@H](NC(C)=O)CC2; FITC = O=C1OC2(c3ccc(O)cc3Oc3cc(O)ccc32)c2ccc(NC(=S)*)cc21; hPhe = N[C@@H](CCc1ccccc1)C(=O)O; Cit = NC(=O)NCCC[C@H](N)C(=O)O; βAla = NCCC(=O)O Where only a bound is given, the exact number is not on record here.

The subject of series [1] is HT1080 tumors. The series can be described thus: Antitumor activity, HT1080 xenograft, single agent. In kind it is in vivo, mouse. Put shortly:
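Female Balb/c nude mice (6–8 wk) carried s.c. HT1080 xenograft fragments (2–3 mm³) and were randomized at ~32 mm³. They got a single i.p. dose of test conjugate (37.5, 50, 62.5 or 75 mg kg⁻¹) or molar-equivalent free metabolite (7.5–15 mg kg⁻¹). Caliper volume ((a²×b)/2, normalized to day 0) and body weight were recorded daily for up to 64 days. Growth delay was the time to tumor-volume doubling relative to control. Mann-Whitney U test.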

Series [2] can be described thus: ICT2588 metabolism ex vivo in MCF7 xenograft homogenate. The class given is in vitro ADME. The settings on record: human, other tissue homogenate, pH 7.6. Put shortly: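 Supernatants were run at 100 mg tissue per ml with test compound at 20 μmol/L final. Aliquots taken over 120 min were acetonitrile-precipitated and analysed by LC-MS: reverse-phase, 22.5–50% acetonitrile/0.05% TFA gradient over 30 min, parent quantified at 360 nm. Three independent experiments.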

The test system of series [3] is HT1080 tumors. The series can be described thus: Vascular shutdown and tumor necrosis in HT1080 tumors. The class given is in vivo, mouse. The settings on record: 24 h after i.p. ICT2588 150 mg kg−1, HT1080 tumor-bearing mice, mean of 3 mice. Put shortly:
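Mice bearing HT1080 tumours got i.p. test conjugate (150 mg kg⁻¹), free metabolite (10.2 mg kg⁻¹) or vehicle (10% DMSO/Arachis oil). Functional tumour vasculature and hemorrhagic necrosis were assessed 24 h later; mean of 3 mice ± standard error.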

Another series has as its system MCF7. The series can be described thus: Intracellular fluorescence following treatment. The class given is cell-based, human. The settings on record: in vitro.
Series [4] has as its system HT1080 cells (MT1-MMP positive). As to the kind of experiment: MTT chemosensitivity assay, HT1080 cells. The settings on record: in vitro, MTT IC50 ratio. The class given is cell-based, human. Put shortly:
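HT1080 and MCF7 cells were grown in RPMI 1640 with 10% FBS, 1 mmol/L pyruvate and 2 mmol/L glutamine, at low passage. MTT assay: exposure to test conjugate (2.4 nmol/L–5 μmol/L), free metabolite (0.1 nmol/L–5 μmol/L) or DMSO for 24 or 96 h. Survival was read 96 h post-treatment and IC50 taken from survival curves; mean ± SD of 3 independent experiments.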
Background: Tetrazolium assays rely on reduction of a dye to a coloured formazan, in cell work by metabolically active cells.

Series [5] can be described thus: Pharmacokinetics and tissue distribution in HT1080 tumor-bearing mice. In kind it is in vivo, mouse. The settings on record: ICT2552 10.2 mg kg−1 i.p., 4 h post-administration. Put shortly: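 Mice bearing HT1080 tumours received i.p. test conjugate (150 mg kg⁻¹), free metabolite (10.2 mg kg⁻¹) or vehicle (10% DMSO/Arachis oil). Tumour, blood, liver, kidney, lung, heart and spleen were collected at set times. Plasma (5000 g, 10 min) was diluted 1:5 into methanol; tissues were snap-frozen and homogenized in ice-cold methanol. Supernatants went to LC-MS against agent-free plasma/tissue calibrators; 3 mice per time point.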

`COc1cc2c(c(OC)c1OC)-c1ccc(NC(=O)[C@H](Cc3ccc(O)cc3)NC(=O)[C@H](CC(C)C)NC(=O)[C@H](Cc3ccc(O)cc3)NC(=O)[C@H](CCc3ccccc3)NC(=O)CNC(=O)[C@H](CCCNC(N)=O)NC(=O)[C@H](CO)NC(=O)[C@H](CCCNC(=N)N)NC(=O)CCNC(=S)Nc3ccc4c(c3)C(=O)OC43c4ccc(O)cc4Oc4cc(O)ccc43)c(=O)cc1[C@@H](NC(C)=O)CC2` [ICT2588] ({FITC-βAla}-RS[Cit]G[hPhe]YLY-{NH(Colchicin-10-yl)}; N-terminus and C-terminus assumed) gave a tumor growth delay with HT1080 tumors [1] (ICT2588 75 mg kg−1 single i.p. dose, p<0.01) of 4.4 days. Also, the “loss in mouse bodyweight (maximum)” value in the series with HT1080 tumors [1] (all doses of ICT2588 used (37.5-75 mg kg−1 i.p.), data not shown) is on record as at most 6%. For the same compound, the half-life (usually the time in which the quantity being followed falls by half) in series [2] stood at 33.1 min. Besides, the “increase in hemorrhagic necrosis” value in the series on HT1080 tumors [3] was 3 fold. The “cell entry / intracellular fluorescence following treatment” value in the series with MCF7 is recorded as “lack of observable intracellular fluorescence”. In series [4], the “chemosensitivity of HT1080 cells relative to MCF7 cells” value is “at least 10 fold”.
Take `COc1cc2c(c(OC)c1OC)-c1ccc(N)c(=O)cc1[C@@H](NC(C)=O)CC2` [ICT2552, azademethylcolchicine]: in the series with HT1080 tumors [1] (ICT2552 15 mg kg−1 single i.p. dose (equimolar to ICT2588 75 mg kg−1)), the tumor growth delay is recorded as 1.9 days. The “antitumor response compared with ICT2588 at equimolar doses” value in the series with HT1080 tumors [1] (ICT2552 7.5, 10, 12.5 and 15 mg kg−1 i.p.) is on record as “significantly lower antitumor response”. Further, in series [5], the “concentration of ICT2552 in plasma” value is listed as “below the level of detection” and the “concentration of ICT2552 in tumor versus liver tissue” value is listed as “not significantly different”. Moreover, the “chemosensitivity of HT1080 cells relative to MCF7 cells” value in series [4] is “equally cytotoxic to HT1080 and MCF7 cells”.
